The record followed here is ChEMBL document CHEMBL2057083, “Development of new carbon-11 labelled radiotracers for imaging GABAA- and GABAB-benzodiazepine receptors” (Bioorg Med Chem, 2012).

Series [1] is described as follows: Lipophilicity, log D in octanol/buffer at pH 7.4 by shake-flask method.
In series [2] the test system is Cerebellum. As to the kind of experiment: Biodistribution in Sprague-Dawley rat cerebellum at 37 MBq, iv measured 5 mins post injection. Type of series: ADME, organism-based. To be noted: in vivo.
The test system of series [3] is Cerebellum. The experiment in a line: Biodistribution in Sprague-Dawley rat cerebellum at 37 MBq, iv measured 15 mins post injection. Type of series: ADME, organism-based. To be noted: in vivo, 0.25 h.
In series [4] the test system is Cerebellum. As to the kind of experiment: Biodistribution in Sprague-Dawley rat cerebellum at 37 MBq, iv measured 30 mins post injection. The conditions noted are these: in vivo, 0.5 h. It counts as ADME, organism-based.
Series [5] deals with Cerebellum. The experiment in a line: Biodistribution in Sprague-Dawley rat cerebellum at 37 MBq, iv measured 60 mins post injection. It counts as ADME, organism-based. To be noted: in vivo, 1 h.
In series [6] the test system is Hippocampus. The experiment in a line: Biodistribution in Sprague-Dawley rat hippocampus at 37 MBq, iv measured 5 mins post injection. It counts as ADME, organism-based. To be noted: in vivo.
Series [7] has as its system Hippocampus. As to the kind of experiment: Biodistribution in Sprague-Dawley rat hippocampus at 37 MBq, iv measured 15 mins post injection. Type of series: ADME, organism-based. The conditions noted are these: in vivo, 0.25 h.
In series [8] the test system is Hippocampus. As to the kind of experiment: Biodistribution in Sprague-Dawley rat hippocampus at 37 MBq, iv measured 30 mins post injection. It counts as ADME, organism-based. The conditions noted are these: in vivo, 0.5 h.
Series [9] concerns Hippocampus. As to the kind of experiment: Biodistribution in Sprague-Dawley rat hippocampus at 37 MBq, iv measured 60 mins post injection. It counts as ADME, organism-based. To be noted: in vivo, 1 h.
In series [10] the test system is Striatum. The experiment in a line: Biodistribution in Sprague-Dawley rat striatum at 37 MBq, iv measured 5 mins post injection. The conditions noted are these: in vivo. Type of series: ADME, organism-based.
Series [11] concerns Striatum. The experiment in a line: Biodistribution in Sprague-Dawley rat striatum at 37 MBq, iv measured 15 mins post injection. It counts as ADME, organism-based. To be noted: in vivo, 0.25 h.
The test system of series [12] is Striatum. The experiment in a line: Biodistribution in Sprague-Dawley rat striatum at 37 MBq, iv measured 30 mins post injection. To be noted: in vivo, 0.5 h. Type of series: ADME, organism-based.
Series [13] has as its system Striatum. The experiment in a line: Biodistribution in Sprague-Dawley rat striatum at 37 MBq, iv measured 60 mins post injection. The conditions noted are these: in vivo, 1 h. Type of series: ADME, organism-based.
In series [14] the test system is Rattus norvegicus. As to the kind of experiment: Biodistribution in Sprague-Dawley rat cortex (front) at 37 MBq, iv measured 5 mins post injection. Type of series: ADME, organism-based. To be noted: in vivo.
Series [15] has as its system Rattus norvegicus. As to the kind of experiment: Biodistribution in Sprague-Dawley rat cortex (front) at 37 MBq, iv measured 15 mins post injection. Type of series: ADME, organism-based. To be noted: in vivo, 0.25 h.
In series [16] the test system is Rattus norvegicus. As to the kind of experiment: Biodistribution in Sprague-Dawley rat cortex (front) at 37 MBq, iv measured 30 mins post injection. It counts as ADME, organism-based. To be noted: in vivo, 0.5 h.
Series [17] concerns Rattus norvegicus. As to the kind of experiment: Biodistribution in Sprague-Dawley rat cortex (front) at 37 MBq, iv measured 60 mins post injection. Type of series: ADME, organism-based. The conditions noted are these: in vivo, 1 h.
The test system of series [18] is Rattus norvegicus. The experiment in a line: Biodistribution in Sprague-Dawley rat cortex (rest) at 37 MBq, iv measured 5 mins post injection. The conditions noted are these: in vivo. Type of series: ADME, organism-based.
Series [19] relates to Rattus norvegicus. As to the kind of experiment: Biodistribution in Sprague-Dawley rat cortex (rest) at 37 MBq, iv measured 15 mins post injection. To be noted: in vivo, 0.25 h. Type of series: ADME, organism-based.
The subject of series [20] is Rattus norvegicus. The experiment in a line: Biodistribution in Sprague-Dawley rat cortex (rest) at 37 MBq, iv measured 30 mins post injection. Type of series: ADME, organism-based. To be noted: in vivo, 0.5 h.
Series [21] has as its system Rattus norvegicus. As to the kind of experiment: Biodistribution in Sprague-Dawley rat cortex (rest) at 37 MBq, iv measured 60 mins post injection. It counts as ADME, organism-based. To be noted: in vivo, 1 h.
Series [22] deals with Brain. As to the kind of experiment: Biodistribution in Sprague-Dawley rat rest of brain at 37 MBq, iv measured 5 mins post injection. Type of series: ADME, organism-based. The conditions noted are these: in vivo.
For series [23], the system named is Brain. As to the kind of experiment: Biodistribution in Sprague-Dawley rat rest of brain at 37 MBq, iv measured 15 mins post injection. Type of series: ADME, organism-based. To be noted: in vivo, 0.25 h.
The test system of series [24] is Brain. As to the kind of experiment: Biodistribution in Sprague-Dawley rat rest of brain at 37 MBq, iv measured 30 mins post injection. The conditions noted are these: in vivo, 0.5 h. Type of series: ADME, organism-based.
In series [25] the test system is Brain. The experiment in a line: Biodistribution in Sprague-Dawley rat rest of brain at 37 MBq, iv measured 60 mins post injection. The conditions noted are these: in vivo, 1 h. It counts as ADME, organism-based.
Series [26] has as its system Blood. As to the kind of experiment: Biodistribution in Sprague-Dawley rat blood at 37 MBq, iv measured 5 mins post injection. Type of series: ADME, organism-based. To be noted: in vivo.
Series [27] deals with Blood. As to the kind of experiment: Biodistribution in Sprague-Dawley rat blood at 37 MBq, iv measured 15 mins post injection. The conditions noted are these: in vivo, 0.25 h. It counts as ADME, organism-based.
For series [28], the system named is Blood. As to the kind of experiment: Biodistribution in Sprague-Dawley rat blood at 37 MBq, iv measured 30 mins post injection. To be noted: in vivo, 0.5 h. Type of series: ADME, organism-based.
Series [29] relates to Blood. As to the kind of experiment: Biodistribution in Sprague-Dawley rat blood at 37 MBq, iv measured 60 mins post injection. To be noted: in vivo, 1 h. Type of series: ADME, organism-based.
In series [30] the test system is Thalamus. The experiment in a line: Biodistribution in Sprague-Dawley rat thalamus at 37 MBq, iv measured 2 mins post injection. Type of series: ADME, organism-based. To be noted: in vivo.
In series [31] the test system is Thalamus. The experiment in a line: Biodistribution in Sprague-Dawley rat thalamus at 37 MBq, iv measured 5 mins post injection. It counts as ADME, organism-based. The conditions noted are these: in vivo. Summed up: (§1)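 Conscious rats received the radiotracer by tail-vein injection and were killed by decapitation at the stated time. Brains were removed, and regions were excised, blotted, weighed and counted for radioactivity. Uptake is given as decay-corrected %ID/g.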

Series [32] relates to Thalamus. The experiment in a line: Biodistribution in Sprague-Dawley rat thalamus at 37 MBq, iv measured 15 mins post injection. Type of series: ADME, organism-based. The conditions noted are these: in vivo, 0.25 h. An outline of the steps:
as §1

In series [33] the test system is Thalamus. As to the kind of experiment: Biodistribution in Sprague-Dawley rat thalamus at 37 MBq, iv measured 30 mins post injection. Type of series: ADME, organism-based. The conditions noted are these: in vivo, 0.5 h. An outline of the steps: as §1
Series [34] relates to Thalamus. As to the kind of experiment: Biodistribution in Sprague-Dawley rat thalamus at 37 MBq, iv measured 60 mins post injection. It counts as ADME, organism-based. To be noted: in vivo, 1 h. Summed up:
as §1

For series [35], the system named is Rattus norvegicus. The experiment in a line: Biodistribution in Sprague-Dawley rat hipothalamus at 37 MBq, iv measured 2 mins post injection. It counts as ADME, organism-based, Hypothalamus. To be noted: in vivo.
The subject of series [36] is Rattus norvegicus. The experiment in a line: Biodistribution in Sprague-Dawley rat hipothalamus at 37 MBq, iv measured 5 mins post injection. It counts as ADME, organism-based, Hypothalamus. The conditions noted are these: in vivo. An outline of the steps:
as §1

Series [37] concerns Rattus norvegicus. The experiment in a line: Biodistribution in Sprague-Dawley rat hipothalamus at 37 MBq, iv measured 15 mins post injection. Type of series: ADME, organism-based, Hypothalamus. The conditions noted are these: in vivo, 0.25 h. An outline of the steps:
as §1

Series [38] relates to Rattus norvegicus. The experiment in a line: Biodistribution in Sprague-Dawley rat hipothalamus at 37 MBq, iv measured 30 mins post injection. Type of series: ADME, organism-based, Hypothalamus. The conditions noted are these: in vivo, 0.5 h. Summed up: as §1
Series [39] deals with Rattus norvegicus. The experiment in a line: Biodistribution in Sprague-Dawley rat hipothalamus at 37 MBq, iv measured 60 mins post injection. It counts as ADME, organism-based, Hypothalamus. To be noted: in vivo, 1 h. An outline of the steps:
as §1

The test system of series [40] is Cerebellum. The experiment in a line: Biodistribution in Sprague-Dawley rat cerebellum at 37 MBq, iv measured 2 mins post injection. It counts as ADME, organism-based. The conditions noted are these: in vivo.
Series [41] has as its system Hippocampus. As to the kind of experiment: Biodistribution in Sprague-Dawley rat hippocampus at 37 MBq, iv measured 2 mins post injection. Type of series: ADME, organism-based. To be noted: in vivo.
The test system of series [42] is Striatum. The experiment in a line: Biodistribution in Sprague-Dawley rat striatum at 37 MBq, iv measured 2 mins post injection. It counts as ADME, organism-based. The conditions noted are these: in vivo.
The subject of series [43] is Rattus norvegicus. The experiment in a line: Biodistribution in Sprague-Dawley rat cortex (front) at 37 MBq, iv measured 2 mins post injection. It counts as ADME, organism-based. The conditions noted are these: in vivo.
The subject of series [44] is Rattus norvegicus. The experiment in a line: Biodistribution in Sprague-Dawley rat cortex (rest) at 37 MBq, iv measured 2 mins post injection. It counts as ADME, organism-based. To be noted: in vivo.
Series [45] deals with Brain. As to the kind of experiment: Biodistribution in Sprague-Dawley rat rest of brain at 37 MBq, iv measured 2 mins post injection. It counts as ADME, organism-based. To be noted: in vivo.
For series [46], the system named is Blood. The experiment in a line: Biodistribution in Sprague-Dawley rat blood at 37 MBq, iv measured 2 mins post injection. Type of series: ADME, organism-based. To be noted: in vivo.

As usually defined, the logD is the decadic logarithm of the distribution of all forms, ionised or not, between an organic phase and buffer at a given pH. A high value points to higher lipophilicity.

In [1], `Cc1nc(O[11CH3])ccc1-c1cccc2c(N)c3c(nc12)CN(C1CCC1)C3=O` displayed a logD of 4.12.

With `CC(NCCC(c1ccccc1)c1ccccc1)c1ccc(O[11CH3])c(Cl)c1` (racemic), the Drug uptake turned out to be 0.14 % ID/g in the series with Cerebellum [2]; 0.12 % ID/g in the series on Cerebellum [3]; 0.13 % ID/g in the series on Cerebellum [4]; 0.11 % ID/g with Cerebellum [5]; 0.1 % ID/g in the series on Hippocampus [6]; 0.1 % ID/g in the series with Hippocampus [7]. For the same compound, the Drug uptake with Hippocampus [8] is on record as 0.11 % ID/g; in the series with Hippocampus [9], 0.11 % ID/g; in the series with Striatum [10], 0.11 % ID/g; in the series with Striatum [11] it was 0.12 % ID/g; with Striatum [12], 0.12 % ID/g; in the series with Striatum [13], 0.11 % ID/g. Also, the Drug uptake worked out at 0.13 % ID/g in the series on Rattus norvegicus [14]; 0.14 % ID/g with Rattus norvegicus [15]; 0.14 % ID/g in the series on Rattus norvegicus [16]; 0.13 % ID/g in the series on Rattus norvegicus [17]; 0.13 % ID/g in the series with Rattus norvegicus [18]; 0.13 % ID/g in the series with Rattus norvegicus [19]. Further, the Drug uptake with Rattus norvegicus [20] is 0.13 % ID/g; in the series with Rattus norvegicus [21], 0.13 % ID/g; in the series with Brain [22], 0.11 % ID/g; with Brain [23] it was 0.11 % ID/g; with Brain [24] it was 0.12 % ID/g; in the series on Brain [25] it was 0.11 % ID/g. Also, the Drug uptake with Blood [26] is on record as 0.12 % ID/g; in the series with Blood [27] it was 0.87 % ID/g; in the series on Blood [28] it was 0.09 % ID/g; with Blood [29], 0.13 % ID/g; with Thalamus [30], 0.1 % ID/g; in the series on Thalamus [31] it was 0.12 % ID/g. Moreover, the Drug uptake in the series on Thalamus [32] is on record as 0.13 % ID/g; with Thalamus [33], 0.12 % ID/g; in the series with Thalamus [34], 0.14 % ID/g; in the series with Rattus norvegicus [35], 0.11 % ID/g; in the series on Rattus norvegicus [36], 0.11 % ID/g; in the series with Rattus norvegicus [37] it was 0.1 % ID/g. Further, the Drug uptake is given as 0.1 % ID/g in the series with Rattus norvegicus [38]; 0.11 % ID/g in the series with Rattus norvegicus [39]; 0.13 % ID/g with Cerebellum [40]; 0.08 % ID/g in the series on Hippocampus [41]; 0.1 % ID/g with Striatum [42]; 0.12 % ID/g in the series with Rattus norvegicus [43]. Also, the Drug uptake in the series on Rattus norvegicus [44] came to 0.13 % ID/g; in the series on Brain [45], 0.1 % ID/g; with Blood [46], 0.18 % ID/g. In [1], this compound displayed a logD of 3.2.
